Source: PubChem BioAssay (several laboratories)
Jurkat NFkB inh: lowers PMA/ionomycin-induced NF-kB signal in Jurkat cells. PMA/ionomycin-induced NF-kB luciferase reporter, luminescence. inhibition, % at 4 µM. 330,000 compounds, 0.53% hits; in the data active means inhibition above about 50%
697 NFkB inh: inhibitors of the PMA/ionomycin-induced NF-kB reporter in 697 B cells. 697 B-cell NF-kB luciferase reporter, 16 h. inhibition, % at 4 µM. 330,000 compounds, 0.33% hits; in the data active means inhibition above about 35%
JMJD2C inh: blocks human GASC-1 demethylase activity; Q9H3R0; GST-JMJD2C(1-420) H3K9me3 demethylation, DELFIA europium; inhibition, % at 2.35 µM; 330,000 compounds, 0.069% hits; AID 2099;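 active means more than half of a compound's replicate wells show inhibition beyond 50%, single wells judged on their own value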;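 further: signal counts dimethyl H3K9 product captured on neutravidin plate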
GalR3 antagonist: antagonists of human GalR3; 360,000 compounds, 0.44% hits; inhibition, % at 3 µM; AID 651719; O60755; HEK293 GalR3-CNG cAMP membrane potential fluorescence; galR3 body fused to GalR1 C-terminus;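 active means inhibition above the screen-wide average plus 3 SD, cut at about 13% in these data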;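 further: forskolin and galanin both at EC90 stimulate the cells; cAMP rise reported by CNG channel membrane potential dye signal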
Target sequence (O60755 1-299 limits assumed): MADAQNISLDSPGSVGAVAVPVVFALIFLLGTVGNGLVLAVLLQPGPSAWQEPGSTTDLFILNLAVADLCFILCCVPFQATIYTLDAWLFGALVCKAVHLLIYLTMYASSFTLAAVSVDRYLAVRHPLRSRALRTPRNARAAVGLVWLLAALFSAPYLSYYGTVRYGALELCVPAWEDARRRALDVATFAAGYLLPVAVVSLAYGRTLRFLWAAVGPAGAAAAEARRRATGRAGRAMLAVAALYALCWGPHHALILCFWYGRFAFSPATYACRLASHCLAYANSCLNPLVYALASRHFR
NR2E3 ag-1: agonists of human NR2E3 nuclear receptor; Q9Y5X4; CHO-S Gal4-NCOR/VP16-NR2E3 two-hybrid, luciferase; inhibition of corepressor binding, % at 3.98 µM; 360,000 compounds, 0.35% hits; AID 602229;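 active means inhibition above the mean of all tested compounds plus 3 SD, cut at about 70% in these data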;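 further: higher means lower luciferase signal from less NR2E3 corepressor binding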
Target sequence (Q9Y5X4 whole entry, looked up, the tested form may be a part): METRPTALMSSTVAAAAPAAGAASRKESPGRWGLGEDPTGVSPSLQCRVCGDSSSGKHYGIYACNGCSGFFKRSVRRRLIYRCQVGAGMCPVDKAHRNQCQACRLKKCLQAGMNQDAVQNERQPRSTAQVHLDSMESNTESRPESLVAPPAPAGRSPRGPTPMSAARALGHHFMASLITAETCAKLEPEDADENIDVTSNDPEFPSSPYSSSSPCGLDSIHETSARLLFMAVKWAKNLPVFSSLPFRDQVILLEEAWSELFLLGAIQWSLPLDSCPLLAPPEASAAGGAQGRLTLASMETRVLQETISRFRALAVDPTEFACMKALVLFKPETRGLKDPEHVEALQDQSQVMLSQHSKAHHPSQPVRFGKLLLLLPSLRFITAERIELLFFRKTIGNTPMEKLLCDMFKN
NR2E3 ag-2: activates human photoreceptor nuclear receptor NR2E3. AID 2300. GST-NR2E3/biotin-RetCOR TR-FRET, 1536-well. inhibition of corepressor binding, % at 4.78 µM. Q9Y5X4. 320,000 compounds, 0.12% hits;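 active means percent inhibition above the cutoff of mean plus 3 SD of all tested compounds, set per screening campaign, cut at about 20% in these data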
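Test system – NR2E3–RetCOR corepressor complex · Quantity – NR2E3 fusion 1.35 nM · Buffer or medium – Tris pH 7.5 · Incubation – Compound–protein incubation for 5 h at 4 °C · Technique – TR-FRET, Eu(K)-anti-GST donor, streptavidin-D2 acceptor, ex 340, em 617/671 nm · Evaluation – percent inhibition of 671/617 nm emission ratio versus biotin and DMSO controls · Plate – 1536-well format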
Each line names hits and unclear results; the compound was inactive in the other large screens; ! = a repeat was not active. Rows were chosen to be rich in hits. Some 1.5% of all compounds tested hit in one or more screens of this group.

Cc1cc(C)n(CC(=O)NNC(=O)c2cccc(C(F)(F)F)c2)n1	none
O=[N+]([O-])c1cc(C(F)(F)F)ccc1N1CCN(S(=O)(=O)c2ccc3ccccc3c2)CC1	GalR3 antagonist 16
CCCc1c(C(=O)Nc2ccc(F)cc2C)cnn1-c1ccccc1	none
COc1cccc(OCc2cc(C(=O)NC3CCOCC3)no2)c1	none
O=C(CNC(=O)c1ccccc1O)N/N=C/c1cc(Br)ccc1OC(=O)/C=C/c1ccco1	JMJD2C inh 54 (no result: NR2E3 ag-1)
Cn1nc(C(F)(F)F)c(/C=N/OC(=O)c2ccccc2Cl)c1SCc1ccccc1Cl	NR2E3 ag-1 73
COc1ccc([N+](=O)[O-])cc1N(CC(=O)N1CCCC1)S(C)(=O)=O	none
CSc1ccc(/C=C(\C(=O)O)c2ccc(S(=O)(=O)N3CCCC3)s2)cc1	none
O=c1[nH]cnc2c1c(-c1ccccc1)cn2-c1ccccc1	JMJD2C inh 62
COc1ccc(C(=O)c2nccc3cc(OC)c(OC)cc23)cc1OC	NR2E3 ag-2 20 (no result: GalR3 antagonist)
COc1cccc(C(=O)Nc2ccc3c(c2)C(=O)NC3=O)c1	none
O=C(Nc1ccc(O)c2c(=O)cc(-c3ccccc3Cl)oc12)c1ccccc1Cl	none
Cc1ccccc1CNC(=O)Nc1ccc(Cl)cc1	none
Cc1ccc(Cc2c(-c3ccco3)nc3c(C)cc(Br)cn23)cc1	GalR3 antagonist 34 (no result: Jurkat NFkB inh, 697 NFkB inh, JMJD2C inh, NR2E3 ag-2)
CCOc1ccccc1NC(=O)c1nc[nH]c1C(=O)Nc1ccccc1OCC	none (no result: GalR3 antagonist)
CCCn1nnnc1SCC(=O)NCc1ccc2c(c1)OCO2	JMJD2C inh 62
Cc1ccc(Cl)cc1NC1=C/C(=N\S(=O)(=O)c2cccs2)c2ccccc2C1=O	NR2E3 ag-1 79!
Clc1cccc(Cl)c1Cn1c(-c2cccnc2Cl)nc2ccccc21	JMJD2C inh 52 (no result: GalR3 antagonist)
C[C@@H]1O[C@@H](OC[C@H]2O[C@@H](Oc3cc(O)c4c(=O)cc(-c5ccc(O)c(O)c5)oc4c3)[C@H](O)[C@@H](O)[C@@H]2O)[C@H](O)[C@H](O)[C@H]1O	JMJD2C inh 100 (no result: GalR3 antagonist, NR2E3 ag-2)
CN=Cc1sc2ccccc2c1O	none
Cn1cccc1-c1nc2ccc(NC(=O)c3cccs3)cc2[nH]1	JMJD2C inh 58
COc1ccc(C(=O)NC2CC3CCCC(C2)N3Cc2ccccc2)cc1 (stereo not drawn)	JMJD2C inh 60
O=[N+]([O-])c1ccc(/C=[N+](\[O-])[C@@H]2CCCC[C@@H]2/[N+]([O-])=C/c2ccc([N+](=O)[O-])o2)o1	JMJD2C inh 89
CCNC(=O)C(=O)Nc1ccc([N+](=O)[O-])cc1	none
COCCNC(=O)c1c(N)sc2c1CCCC2	JMJD2C inh 50 (no result: GalR3 antagonist, NR2E3 ag-1)
Cc1cn(S(=O)(=O)c2ccc(Br)c3ccccc23)cn1	NR2E3 ag-2 31 (no result: GalR3 antagonist, NR2E3 ag-1)
CN(C(=O)c1cnccn1)c1c(N)n(Cc2ccccc2)c(=O)[nH]c1=O	none
Cc1cc2ccccn2c1C(=O)c1ccncc1	JMJD2C inh 69
CC(=O)c1cnc2c(-c3ccc(Cl)cc3)cnn2c1C	none (no result: JMJD2C inh)
CCCCn1c(N)c(N(CC)C(=O)c2cccs2)c(=O)[nH]c1=O	none (no result: NR2E3 ag-2)
COc1ccccc1NC(=O)COC(=O)c1ccc([N+](=O)[O-])s1	GalR3 antagonist 13
Cc1cc(/C=C2/SC(=S)N(c3cccc(C(F)(F)F)c3)C2=O)c(C)n1-c1cccnc1	NR2E3 ag-1 88 (no result: GalR3 antagonist)
CC(C)=CCN1CCN(Cc2cn[nH]c2C2CCCCC2)CC1CCO (stereo not drawn)	JMJD2C inh 53 (no result: NR2E3 ag-1)
CCOc1ccc(C(=O)Nc2ccc(N3CCN(C(C)=O)CC3)cc2)cc1[N+](=O)[O-]	none
COc1ccccc1NC(=O)COC(=O)c1[nH]c(=O)[nH]c(=O)c1N	JMJD2C inh 53 (no result: NR2E3 ag-2)
COc1ccc(Cl)cc1C(=O)n1cnc2ccccc21	none
Cc1ccc(-n2nc3cc(C)c(N)cc3n2)cc1	none
CC(c1ccccc1)n1cc(C(=O)NCCCn2ccnc2)nn1 (stereo not drawn)	JMJD2C inh 55
Cc1cc(C2=NNC(=NC3CC3)SC2)c(C)n1-c1ccccc1	NR2E3 ag-1 80 (no result: Jurkat NFkB inh, 697 NFkB inh, NR2E3 ag-2)
COC(=O)c1ccccc1C(=O)N1CCCC(C(=O)c2cc(F)ccc2F)C1 (stereo not drawn)	none
O=C(Nc1ccc2c(c1)OCO2)c1cccs1	none
Nc1ncnc2c1ncn2[C@@H]1O[C@H](CNCC#Cc2ccccc2)[C@@H](O)[C@H]1O	JMJD2C inh 54 (no result: GalR3 antagonist, NR2E3 ag-2)
COC(=O)C(C)Sc1nc2c(c(=O)[nH]c(=O)n2C)n1CCCc1ccccc1 (stereo not drawn)	GalR3 antagonist 53
COc1ccccc1-n1c(SCC(=O)N2CCCC2)nc2cccnc21	JMJD2C inh 62
CCN(CC)S(=O)(=O)c1ccc(Cl)c(NC(=S)NC(=O)C2CCCC2)c1	none
COC(=O)c1sc(NC(=O)c2cc3c(s2)CCCC3)nc1C	JMJD2C inh 60
CC(=O)c1c(C(C)=O)c(C)n(-c2ccc(C(=O)O)cc2)c1C	none
CCCS(=O)(=O)NC(=O)C1(C)CCCN(C(=O)CCc2cccs2)C1 (stereo not drawn)	none (no result: Jurkat NFkB inh, 697 NFkB inh, JMJD2C inh, NR2E3 ag-2)
O=C(Nc1nc(-c2ccc(S(=O)(=O)N3CCCCCC3)cc2)cs1)c1ccccc1	none
CCn1c(SCC(=O)Nc2nc(C)cs2)nnc1-c1ccncc1	JMJD2C inh 54
N=c1c2c(n(Cc3ccccc3)c3c1CCC3)CCC2	none
O=C(NCC1CCN(Cc2ccccc2F)CC1)C1CCCN(c2ncnc3c2nc2n3CCCCC2)C1 (stereo not drawn)	GalR3 antagonist 15
C/C(=N/NC(=O)c1ccoc1C)C12CC3CC(CC(C3)C1)C2	none
COc1ccc([C@H]2CC(=O)C=C(c3ccnc4ccc(Cl)cc34)C2)cc1	NR2E3 ag-1 89
CC(C)c1ccc(-n2c(-c3ccccc3)c[n+]3c2CCc2ccccc2-3)cc1	none (no result: Jurkat NFkB inh, 697 NFkB inh, NR2E3 ag-2)
O=c1[nH]cc(N=Cc2cc(Cl)cc(Cl)c2O)c(=O)[nH]1	JMJD2C inh 66
COc1ccc(C(=O)C(C)OC(=O)c2cccc(S(=O)(=O)Nc3cc(Cl)c(OC)cc3OC)c2)cc1 (stereo not drawn)	NR2E3 ag-1 80 (no result: GalR3 antagonist)
C/C(CCC12CC3CC(CC(C3)C1)C2)=N\NC(N)=S	none
O=[N+]([O-])c1cc([N+](=O)[O-])c2oc(-c3ccccc3)c(Br)c2c1O	NR2E3 ag-1 100 (no result: Jurkat NFkB inh, 697 NFkB inh, GalR3 antagonist, NR2E3 ag-2)
Cc1ccc(Nc2cc(C)nn2-c2nc(C)cc(C)n2)cc1	NR2E3 ag-1 94
